Compound activity from PubChem BioAssay.
Shown are actives, neighbours in structure and some others; about 4% of the full set was active somewhere.
TAAR1 agonist: human TAAR1 agonism; CHO RD-HGA16 TAAR1, Fluo-8 calcium fluorescence; vehicle wells 0%, saturating PEA agonist 100%; activation, % at 3 µM; hit rate 0.99% among 360,000;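 active = activation above the mean activation of all test compounds in the run plus 3 SD, cut at about 38% in these data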
Target sequence (Q96RJ0 whole entry, looked up): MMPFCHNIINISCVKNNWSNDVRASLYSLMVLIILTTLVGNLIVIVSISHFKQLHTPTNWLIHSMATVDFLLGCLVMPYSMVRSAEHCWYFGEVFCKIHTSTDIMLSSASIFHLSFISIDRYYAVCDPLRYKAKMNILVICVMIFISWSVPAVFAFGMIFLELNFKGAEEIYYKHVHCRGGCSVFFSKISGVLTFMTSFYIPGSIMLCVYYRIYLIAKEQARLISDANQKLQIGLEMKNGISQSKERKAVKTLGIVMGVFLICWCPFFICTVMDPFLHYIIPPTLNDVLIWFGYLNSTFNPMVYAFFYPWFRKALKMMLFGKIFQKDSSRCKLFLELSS
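System: CHO-derived RD-HGA16 cells with stable Gα16 and human TAAR1. Times: 17-24 h plating, Fluo-8 75 min 37 °C, 30 min RT. Measured by: calcium-sensitive Fluo-8 signal, excitation 470-495, emission 515-575 nm. Read-out basis: % activation relative to PEA EC100 response. Control set: DMSO and PEA EC100. Repeats: no replicates (n 1).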
CHO parental Ca: counter-screen for OX1R antagonists: effect in parental CHO cells; hit rate 0.63% among 330,000; inhibition, % at 5.6 µM; parental CHO-K1, ATP-induced calcium, Fluo-8 fluorescence;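 active = inhibition above that plate's mean sample inhibition plus 3 SD, cut at about 26% in these data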;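 also: 0% = ATP-challenged DMSO wells and 100% = DMSO wells without ATP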
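Assay system: untransfected parental CHO cell line. Also added: ATP agonist challenge. Dosing: one dose, 5.6 µM nominal. Measured by: Fluo-8 fluorescence. Read-out: % inhibition. Benchmarks: ATP wells versus no-ATP DMSO wells. Repeats: no replicates.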
OX1R antag-1: blocks the human orexin 1 receptor | OX1R-expressing cells, FRET antagonist read-out | O43613 | inhibition, % at 6.6 µM | hit rate 1.8% among 330,000; in the data active = inhibition mostly above about 38%, no sharp cut-off; inactive = mostly below about 40%;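 also: 0% = agonist challenge alone and 100% = reference antagonist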
TAAR1 antagonist: human TAAR1 antagonism; CHO RD-HGA16 TAAR1, Fluo-8 calcium fluorescence, antagonist; inhibition, % at 3 µM; hit rate 1.5% among 360,000; AID 624466; Q96RJ0;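 active = inhibition above a per-plate cutoff, the mean inhibition of test compounds on that plate plus 3 SD, cut at about 49% in these data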;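 also: 0% = DMSO plus EC80 beta-PEA response and 100% = DMSO alone without agonist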
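System: RD-HGA16 CHO cells with stable hTAAR1 and Gα16 | Probe or stimulus: EC80 β-phenethylamine stimulus | Dosing: 3 µM, single point | Times: Dye loading 75 min at 37 °C, then 30 min room temperature | Measured by: Fluo-8 calcium-sensitive fluorescence | Read-out basis: % inhibition of agonist calcium response | Replicates: n of 1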
OX1R antag-2: human HCRTR1 antagonism; O43613; CHO/OX1R cells, Fluo-8 calcium fluorescence, orexin A; inhibition, % at 5 µM; hit rate 0.43% among 330,000; AID 434989;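 active = inhibition above its plate's threshold, mean inhibition of all tested compounds on the plate plus 3 SD, cut at about 37% in these data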;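 also: 0% = orexin A challenge wells and 100% = SB-334867-A antagonist wells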
* marks the source's active call; other numbers are inactive results.

How did O=C(O)CCn1c(SCc2cccc3ccccc23)nc2ccccc21 do in these assays?
TAAR1 agonist: 1; CHO parental Ca: -8; OX1R antag-1: 68*; TAAR1 antagonist: -1; OX1R antag-2: -26

What do the screens show for `c1ccc(CNc2nc(-c3cccs3)nc3ccccc23)nc1`?
TAAR1 agonist: 15; CHO parental Ca: -17; OX1R antag-1: 54*; TAAR1 antagonist: -9; OX1R antag-2: -1

Results for Cc1c(-c2ccc(OCc3ccccc3)cc2)nc2ccccc2c1C(=O)O ?
TAAR1 agonist: 14; CHO parental Ca: -3; OX1R antag-1: -7; TAAR1 antagonist: -7; OX1R antag-2: -8

What do the screens show for `O=C(Cn1nc(C(=O)O)c2ccccc2c1=O)Nc1cc(Cl)cc(Cl)c1`?
TAAR1 agonist: 6; CHO parental Ca: -7; OX1R antag-1: 41*; TAAR1 antagonist: 17; OX1R antag-2: 19

Results for Nc1nc(N)c(N=O)c(OCC2CCCCC2)n1 ?
TAAR1 agonist: 13; CHO parental Ca: -21; OX1R antag-1: 40*; TAAR1 antagonist: -22; OX1R antag-2: -22

Results for O=C(Nc1ccc(C2=NCCN2)cc1)c1ccc(C(=O)Nc2ccc(C3=NCCN3)cc2)c([N+](=O)[O-])c1 ?
TAAR1 agonist: 0; CHO parental Ca: -17; OX1R antag-1: 38*; TAAR1 antagonist: 3; OX1R antag-2: -12

How did Cc1nn(-c2ccccn2)c2c1-c1nc(N)ncc1CC2 do in these assays?
TAAR1 agonist: 8; CHO parental Ca: -10; OX1R antag-1: 18; TAAR1 antagonist: -11; OX1R antag-2: -18

Results for Cc1ccc(NC(=O)C2CCN(S(=O)(=O)c3ccc4c(c3)NC(=O)C(C)S4)CC2)cc1C (stereo not drawn) ?
TAAR1 agonist: 1; CHO parental Ca: 51*; OX1R antag-1: 12; TAAR1 antagonist: 50*; OX1R antag-2: 10

How did Cc1ccsc1C(=O)N1CCC1(C)C(=O)Nc1ccc2c(c1)OCCO2 (stereo not drawn) do in these assays?
TAAR1 agonist: 0; TAAR1 antagonist: -11

Results for Cc1cc(C(=O)Nc2cccc3c2O[C@H](CN(C)CC2CC2)[C@@H](C)CN([C@H](C)CO)C3=O)n(C)n1 ?
TAAR1 agonist: 43*; CHO parental Ca: -31; OX1R antag-1: 15; TAAR1 antagonist: 14; OX1R antag-2: -8

How did CC(=O)NCc1ccc(-c2csc(-c3cccs3)n2)cc1 do in these assays?
TAAR1 agonist: 0; CHO parental Ca: -9; OX1R antag-1: 63*; TAAR1 antagonist: 8; OX1R antag-2: -14

Results for O=S1(=O)N[C@@H](Cc2ccccc2)COc2cc(N3CCOCC3)ccc21 ?
TAAR1 agonist: 2; TAAR1 antagonist: 10

Results for CC1(C(=O)O)CCC(C(=O)N2CCCCC2)C1(C)C (stereo not drawn) ?
TAAR1 agonist: 1; CHO parental Ca: -8; OX1R antag-1: 17; TAAR1 antagonist: -2; OX1R antag-2: 0

Results for CSc1nc(N)nc(-c2cccs2)c1C#N ?
TAAR1 agonist: 7; CHO parental Ca: 12; OX1R antag-1: 101*; TAAR1 antagonist: 14; OX1R antag-2: 27

Results for Cc1ccc(NC(=O)COc2ccccc2C#N)cc1S(=O)(=O)N1CCCCCC1 ?
TAAR1 agonist: 8; CHO parental Ca: 12; OX1R antag-1: 4; TAAR1 antagonist: 52*; OX1R antag-2: 22

Results for C[C@@H]1COc2cc(N3CCN(Cc4ccccc4F)CC3)ccc2S(=O)(=O)N1 ?
TAAR1 agonist: 0; TAAR1 antagonist: -7

Results for CCCCCn1c(=NC(=O)c2ccco2)c(C(=O)OCC)cc2c(=O)n3ccccc3nc21 ?
TAAR1 agonist: 7; CHO parental Ca: -15; OX1R antag-1: 51*; TAAR1 antagonist: 25; OX1R antag-2: -24

How did CCOc1ccc(OCCN2C(=O)NC(Cc3c[nH]c4ccccc34)C2=O)cc1 (stereo not drawn) do in these assays?
TAAR1 agonist: 4; CHO parental Ca: -17; OX1R antag-1: 43*; TAAR1 antagonist: 18; OX1R antag-2: 16

Results for CC1=CC(C)(C)Nc2ccc(OC(=O)c3ccco3)cc21 ?
TAAR1 agonist: 1; CHO parental Ca: -11; OX1R antag-1: 51*; TAAR1 antagonist: -18; OX1R antag-2: 2

How did Cc1ccc(NS(=O)(=O)c2ccc(C(=O)OCC(=O)N3CCCCC3)cc2)cc1 do in these assays?
TAAR1 agonist: 41*; CHO parental Ca: -5; OX1R antag-1: 5; TAAR1 antagonist: 41; OX1R antag-2: 6

How did CCCCN(C(=O)c1ccccc1OCc1ccc(F)cc1)c1c(N)n(CCC)c(=O)[nH]c1=O do in these assays?
TAAR1 agonist: 3; CHO parental Ca: -23; OX1R antag-1: 66*; TAAR1 antagonist: -21; OX1R antag-2: 11

How did CC1(c2ccc3ccccc3c2)NC(=O)N(CC(=O)N2CCN(c3ccccc3O)CC2)C1=O (stereo not drawn) do in these assays?
TAAR1 agonist: 9; CHO parental Ca: -17; OX1R antag-1: -4; TAAR1 antagonist: 12; OX1R antag-2: -23

How did CCN1CCC(O)(/C=C/c2ccc(C(C)C)cc2)C(C(=O)/C=C/c2ccc(C(C)C)cc2)C1 (stereo not drawn) do in these assays?
TAAR1 agonist: 40*; TAAR1 antagonist: 24

What do the screens show for `N#C/C(=C(/O)COC(=O)c1ccccc1O)c1nc2ccccc2s1`?
TAAR1 agonist: 9; CHO parental Ca: 5; OX1R antag-1: 53*; TAAR1 antagonist: 8; OX1R antag-2: 0

What do the screens show for `NS(=O)(=O)c1ccc(CCNC(=O)c2cnc(Cl)c(Cl)c2)cc1`?
TAAR1 agonist: 2; CHO parental Ca: -10; OX1R antag-1: 11; TAAR1 antagonist: -10; OX1R antag-2: -22

What do the screens show for `CC1CC(C)(C)CC2(C1)NC(=O)N(CC(=O)N1CCN(S(=O)(=O)c3ccc(F)c(F)c3F)CC1)C2=O` (stereo not drawn)?
TAAR1 agonist: -4; TAAR1 antagonist: -17

How did O=C(NCC1CCCO1)c1ccc([N+](=O)[O-])s1 (stereo not drawn) do in these assays?
TAAR1 agonist: 3; CHO parental Ca: 5; OX1R antag-1: 70*; TAAR1 antagonist: 0; OX1R antag-2: -9

What do the screens show for `CN(C)c1ccc(CC(=O)N2CCCC(c3cc(C(=O)Nc4ccc(C(C)(C)C)cc4)no3)C2)cc1` (stereo not drawn)?
TAAR1 agonist: 2; TAAR1 antagonist: 55*

What do the screens show for `COc1cc(OC)c(C(=O)OCC(=O)c2ccc3c(c2)NC(=O)CO3)cc1OC`?
TAAR1 agonist: 12; CHO parental Ca: -18; OX1R antag-1: -1; TAAR1 antagonist: 13; OX1R antag-2: -4

Results for Cc1c(NC(=O)Cn2[nH]c(=O)c3ccccc3c2=O)c(=O)n(-c2ccccc2)n1C ?
TAAR1 agonist: 2; CHO parental Ca: 4; OX1R antag-1: 6; TAAR1 antagonist: -8; OX1R antag-2: -7
